The source of these data is article PMC2843764 (Bioorganic & medicinal chemistry letters, 2010).

In general, inhibition refers to the percentage by which the read-out fell short of the control.

One assay has as its system α2-adrenergic receptors. As to conditions: cited from earlier work.
The target in assay [1] is T1, RBBP9 (Homo sapiens, UniProt O75884). The note with it: ~20,000 compound fluopol-ABPP screen ref 5; cited from earlier work.
The subject of a further assay is translation (ribosome). The note with it: in vitro ref 15; cited from earlier work.
The target in assay [2] is T1, RBBP9. The assay can be described thus: reversibility of RBBP9 inhibition by gel filtration, FP-Rh labeling. Type of assay: biochemical. As to conditions: inhibitor 100 µM. In short, it runs like this:
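One half was reacted directly with FP-Rh. The other half was gel-filtered, then reacted with FP-Rh. Probe labelling was compared between the two halves.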
(In general: Size exclusion chromatography separates by hydrodynamic size, large species first.)

The subject of assay [3] is serine hydrolases of the mouse brain membrane proteome. Type of assay: biochemical. The note with it: mouse brain membrane proteome doped with RBBP9, FP-Rh probe, up to 200 µM. In short, it runs like this: (§1)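 Gel-based competitive ABPP. Two proteomes were used: the soluble fraction of RBBP9-transfected HEK 293T cells, and mouse brain membrane fraction doped with recombinant RBBP9. Each was preincubated 30 minutes with test compound (HEK: 20 and 200 µM; brain: a concentration series or 200 µM), then given FP-Rh (1 µM). Reactions were quenched after 10 minutes, run on SDS-PAGE and quantified by in-gel fluorescence scanning.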

The target of assay [4] is T1, RBBP9. Description: LC-MS/MS identification of site of covalent labeling on RBBP9. The note with it: trypsin digest, +138.00 Da modification.
Assay [5] has as its system serine hydrolases of the HEK 293T soluble proteome. Description: competitive ABPP with FP-Rh in RBBP9-transfected HEK 293T soluble proteome. As to conditions: FP-Rh probe, 20 and 200 µM. Type of assay: biochemical. In short, it runs like this: as §1
Assay [6] deals with T2, glutathione transferase omega 1 (GSTO1) (Homo sapiens, UniProt P78417).
T2 sequence (P78417 1-241): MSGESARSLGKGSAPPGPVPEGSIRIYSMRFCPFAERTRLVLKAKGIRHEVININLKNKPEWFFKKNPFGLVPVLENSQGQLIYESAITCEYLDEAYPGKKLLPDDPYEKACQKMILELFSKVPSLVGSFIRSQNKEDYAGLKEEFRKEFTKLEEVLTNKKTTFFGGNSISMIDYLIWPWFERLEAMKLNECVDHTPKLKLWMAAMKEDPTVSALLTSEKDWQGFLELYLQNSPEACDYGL
The assay can be described thus: PS-Rh labeling of GSTO1 in MDA-MB-231 proteome. The assay is classed as biochemical. The note with it: compounds 20 µM, PS-Rh 5 µM, 1 hour. In short, it runs like this:
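Gel-based competitive ABPP for thiol cross-reactivity. MDA-MB-231 proteome was treated with test compound (20 µM) and then labelled with the cysteine-reactive phenylsulfonate-rhodamine probe (5 µM, 1 hour). Labelled proteins were resolved on gel and read by fluorescence.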

In assay [7] the target is T1, RBBP9. The assay can be described thus: fluopol-ABPP screen for RBBP9 inhibition. Type of assay: biochemical. The note with it: read-out: percent inhibition of RBBP9 in fluopol-ABPP confirmation screen.
For another assay, the target named is purified RBBP9 (Homo sapiens, UniProt O75884). Description: gel-based competitive ABPP with purified RBBP9. Type of assay: biochemical. As to conditions: for RBBP9 inhibitory activity (in words): purified RBBP9, 20 µM.
Chain of purified RBBP9 (O75884 whole entry): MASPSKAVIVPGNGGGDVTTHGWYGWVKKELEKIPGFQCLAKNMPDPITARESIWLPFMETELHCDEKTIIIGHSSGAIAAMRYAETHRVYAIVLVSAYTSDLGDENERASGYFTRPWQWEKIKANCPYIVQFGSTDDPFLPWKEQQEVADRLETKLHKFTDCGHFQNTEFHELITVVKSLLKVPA

T1 sequence (O75884 whole entry): as above

Turning to `CC[C@H]1CN2CCc3cc(OC)c(OC)cc3[C@@H]2C[C@@H]1C[C@H]1NCCc2cc(OC)c(OC)cc21` [1 (emetine), emetine], in the assay on α2-adrenergic receptors, the “antagonism of α2-adrenergic receptors” value is on record as “antagonize of α2-adrenergic receptors”. For the same compound, on RBBP9 [1], the “mode of RBBP9 inhibition” value is on record as “reversible inhibitor of RBBP9”. In addition, in the assay with translation (ribosome), the inhibition of translation entry is given as “inhibit translation in vitro”. Also, the “reversibility of blockade of FP-rhodamine RBBP9 labeling” value at RBBP9 [2] is listed as “reversible inhibitor”.
In the case of `C/C(=N\OC(=O)c1ccc(Cl)cc1)c1nccs1` [Compound 2], the “selectivity for RBBP9 over other hydrolases” value (“selectivity for RBBP9” below) in assay [3] is “highly selective for RBBP9”. Besides, the “site of covalent adduct on RBBP9” value on RBBP9 [4] is listed as “adduct only on the active site serine nucleophile (Ser75)”. For the same compound, the “reversibility of blockade of FP-rhodamine RBBP9 labeling” value at RBBP9 [2] is reported as “not reversed by gel filtration”.
As to `COc1ccc(C(=O)O/N=C(\C)c2nccs2)cc1` [Compound 3], in assay [3], the “selectivity for RBBP9” value is on record as “highly selective for RBBP9”.
Regarding `CC1=CC(=NOC(=O)/C=C/c2ccccc2)C=C(C)C1=O` [Compound 4], the “selectivity for RBBP9” value in [5] is given as “less selective for RBBP9”. Besides, the “inhibition of PS-Rh labeling of GSTO1” value in assay [6] was “potently inhibited”. Besides, the inhibition at 7.94 µM on RBBP9 [7] was about 80%.
For `C/C(=N\OC(=O)c1ccc([N+](=O)[O-])cc1)c1nccs1` [Compound 12], the “RBBP9 inhibitory activity (in words)” value on purified RBBP9 is recorded as “loss of RBBP9 inhibitory activity”.
`C/C(=N\OC(=O)c1ccc(-c2ccccc2)cc1)c1nccs1` [Compound 13]: the “RBBP9 inhibitory activity (in words)” value on purified RBBP9 was “completely ablating all inhibitory activity”.
Consider `C/C(=N\OC(=O)C1CCCCC1)c1nccs1` [Compound 18], for which the figures for the “selectivity for RBBP9” value in assay [3] and in assay [5] were “did not inhibit any other hydrolases” and “selective for RBBP9”, respectively. Also, the “fold lower IC50 than hit compound 2” value on purified RBBP9 (recombinant RBBP9) was found to be 3 fold.
For `CC(=O)O/N=C(\C)c1nccs1` [Compound 19], the “RBBP9 inhibitory activity (in words)” value at purified RBBP9 is “no detectable inhibitory activity”.
Consider `C/C(=N\OC(=O)N1CCCCC1)c1nccs1` [Compound 20], for which the “RBBP9 inhibitory activity (in words)” value on purified RBBP9 is on record as “no inhibition of RBBP9”.
As for `COc1ccc(C(=O)ON=C2C=C(C)C(=O)C(C)=C2)cc1` [Compound 21], in assay [3], the “selectivity for RBBP9” value was “good selectivity for RBBP9”. The “inhibition of PS-Rh labeling of GSTO1” value in [6] is “no longer inhibited GSTO1”.
`COc1ccc(C(=O)O/N=C2/C=C(C)C(=O)C=C2C)cc1` [Compound 22]: the “RBBP9 inhibitory activity (in words)” value at purified RBBP9 is given as “loss of RBBP9 inhibitory activity”.
On the same count and under the same terms, to `COc1ccc(C(=O)ON=C2C(C)=CC(=O)C=C2C)cc1` [Compound 23] belongs “loss of RBBP9 inhibitory activity, an effect exacerbated”.
As to `C/C(=N\OC(=O)/C=C/c1ccccc1)c1nccs1` [Compound 24], on purified RBBP9, the “RBBP9 inhibitory activity (in words)” value is given as “significantly reduced activity against RBBP9”.
